The text below walks through data of ChEMBL document CHEMBL1147465, “Nucleic acid-binding ligands identify new mechanisms to inhibit telomerase” (Bioorg Med Chem Lett, 2004).

Assay [1] deals with Telomerase reverse transcriptase (Homo sapiens) (UniProt O14746). Nature of the assay: Inhibition of human telomerase after assembly using recombinant hTR and hTERT at 50 uM. The method, boiled down: (§1)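 Telomerase reconstituted from in vitro transcribed hTR and hTERT translated in vitro in rabbit reticulocyte lysate. Line 2: ligand added to hTR plus hTERT before a 90 min assembly incubation in lysate. Line 1: ligand added to telomerase already assembled in lysate.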
Sequence of Telomerase reverse transcriptase (Homo sapiens) (O14746 whole entry): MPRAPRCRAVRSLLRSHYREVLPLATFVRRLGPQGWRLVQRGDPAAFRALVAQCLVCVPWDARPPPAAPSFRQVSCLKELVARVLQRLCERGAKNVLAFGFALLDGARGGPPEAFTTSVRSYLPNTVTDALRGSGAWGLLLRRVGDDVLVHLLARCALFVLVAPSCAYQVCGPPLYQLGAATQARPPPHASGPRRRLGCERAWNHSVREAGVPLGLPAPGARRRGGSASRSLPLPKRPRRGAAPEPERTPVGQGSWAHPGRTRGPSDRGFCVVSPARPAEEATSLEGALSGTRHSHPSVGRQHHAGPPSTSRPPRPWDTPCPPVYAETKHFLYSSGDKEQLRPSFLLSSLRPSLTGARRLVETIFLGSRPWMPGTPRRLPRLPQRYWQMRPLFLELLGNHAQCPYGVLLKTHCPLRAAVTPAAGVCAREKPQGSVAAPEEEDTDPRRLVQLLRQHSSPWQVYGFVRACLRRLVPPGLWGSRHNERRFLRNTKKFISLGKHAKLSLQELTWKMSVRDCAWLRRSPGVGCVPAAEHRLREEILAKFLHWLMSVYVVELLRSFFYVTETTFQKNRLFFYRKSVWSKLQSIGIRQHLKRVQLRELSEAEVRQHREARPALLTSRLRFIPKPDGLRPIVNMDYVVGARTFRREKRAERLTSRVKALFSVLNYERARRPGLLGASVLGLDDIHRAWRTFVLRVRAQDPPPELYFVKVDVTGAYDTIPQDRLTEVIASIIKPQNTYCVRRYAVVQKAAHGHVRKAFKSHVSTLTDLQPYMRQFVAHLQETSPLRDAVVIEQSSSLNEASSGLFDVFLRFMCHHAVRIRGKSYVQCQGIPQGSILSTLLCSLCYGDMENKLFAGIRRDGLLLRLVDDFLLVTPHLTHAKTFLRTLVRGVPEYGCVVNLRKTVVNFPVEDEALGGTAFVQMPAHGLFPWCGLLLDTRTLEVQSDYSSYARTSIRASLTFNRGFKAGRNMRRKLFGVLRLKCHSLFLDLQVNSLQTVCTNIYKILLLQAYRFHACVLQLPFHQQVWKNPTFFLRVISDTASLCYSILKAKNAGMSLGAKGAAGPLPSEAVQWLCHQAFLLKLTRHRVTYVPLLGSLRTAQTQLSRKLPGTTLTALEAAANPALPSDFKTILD

In assay [2] the test system is Tetrahymena thermophila. Description: Inhibition of telomerase after assembly using recombinant Tetraymena thermophilia TR and TERT at 50 uM.
Assay [3] has as its system Tetrahymena thermophila. Nature of the assay: Inhibition of telomerase before assembly using recombinant Tetraymena thermophilia TR and TERT at 50 uM.
Assay [4] deals with Telomerase reverse transcriptase (Homo sapiens) (UniProt O14746). Nature of the assay: Inhibition of human telomerase before assembly using recombinant hTR and hTERT at 50 uM. In a few lines:
as §1

Another assay concerns Euplotes aediculatus. Nature of the assay: Inhibition of purified telomerase of Euplotes aediculatus at 50 uM. The method, boiled down:
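Endogenous telomerase purified from E. aediculatus, tested in a direct activity assay with inhibitor at 50 µM.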

With `NC[C@@H]1O[C@H](O[C@H]2[C@@H](O)[C@H](O[C@@H]3[C@@H](O)[C@H](N)C[C@H](N)[C@H]3O[C@H]3O[C@H](CO)[C@@H](O)[C@H](O)[C@H]3N)O[C@@H]2CO)[C@H](N)[C@@H](O)[C@@H]1O`, the inhibition was 29% in assay [1]; 0% in the assay on Tetrahymena thermophila [2]; 0% in the assay with Tetrahymena thermophila [3]; 60% in assay [4]; 0% in the assay on Euplotes aediculatus.
Turning to `CCN(CC)CCCC(C)Nc1c2ccc(Cl)cc2nc2ccc(OC)cc12` (centres undefined), the inhibition in assay [1] stood at 50%; in the assay on Tetrahymena thermophila [2] it was 80%; with Tetrahymena thermophila [3], 93%; in assay [4], 82%; with Euplotes aediculatus, 75%.
On to `CN[C@@H]1[C@H](O)[C@H](NC)[C@H]2O[C@@]3(O)C(=O)C[C@@H](C)O[C@H]3O[C@@H]2[C@H]1O`, for which the inhibition (with Tetrahymena thermophila [2]; with Tetrahymena thermophila [3]; in assay [4]; in the assay with Euplotes aediculatus) was 0% throughout.
With `Cn1cc(NC(=O)c2cc(NC(=O)c3cc(NC=O)cn3C)cn2C)cc1C(=O)NCCC(=N)N`, the inhibition amounted to 0% in the assay with Tetrahymena thermophila [2], 0% with Tetrahymena thermophila [3], 10% in assay [4] and 75% with Euplotes aediculatus.
Turning to GENTAMICIN, the inhibition in assay [1] turned out to be 19%; in the assay on Tetrahymena thermophila [2] it was 0%; in the assay with Tetrahymena thermophila [3], 0%; in assay [4] it was 64%; in the assay with Euplotes aediculatus, 0%.
As to `NC[C@@H]1O[C@H](O[C@H]2[C@@H](O)[C@H](O[C@@H]3[C@@H](O)[C@H](N)C[C@H](N)[C@H]3O[C@H]3O[C@H](CO)[C@@H](O)C[C@H]3N)O[C@@H]2CO)[C@H](N)[C@@H](O)[C@@H]1O[C@H]1O[C@H](CO)[C@@H](O)[C@H](O)[C@@H]1O`, the inhibition in assay [1] amounted to 12%; in the assay with Tetrahymena thermophila [2], 0%; with Tetrahymena thermophila [3], 0%; in assay [4] it was 50%; in the assay with Euplotes aediculatus it was 10%.
As for `CN[C@@H]1[C@@H](O[C@H]2O[C@H](CO)[C@@H](N)[C@H](O)[C@H]2O)OC2C[C@@H](N)[C@@H](O[C@H]3[C@H](O)[C@@H](O)[C@H](N)C[C@@H]3N)OC2[C@@H]1O` (some centres undefined), the inhibition amounted to 0% with Tetrahymena thermophila [2], 0% with Tetrahymena thermophila [3], 30% in assay [4] and 0% in the assay on Euplotes aediculatus.
On to `CN(C)[C@@H]1C(O)=C(C(N)=O)C(=O)[C@@]2(O)C(O)=C3C(=O)c4c(O)cccc4[C@@](C)(O)[C@H]3C[C@@H]12`, for which the inhibition with Tetrahymena thermophila [2] was 0%; in the assay with Tetrahymena thermophila [3], 0%; in assay [4], 10%; with Euplotes aediculatus, 0%.
In the case of `N=C(N)c1ccc(-c2cc3ccc(C(=N)N)cc3[nH]2)cc1`, the inhibition in assay [1] was 72%; in the assay on Tetrahymena thermophila [2], 70%; in the assay on Tetrahymena thermophila [3], 70%; in assay [4], 90%; in the assay with Euplotes aediculatus it was 0%.
As to `CN1CCN(c2ccc3[nH]c(-c4ccc5[nH]c(-c6ccc(O)cc6)nc5c4)nc3c2)CC1`, the inhibition in assay [1] is 34%; with Tetrahymena thermophila [2] it was 15%; in the assay with Tetrahymena thermophila [3], 50%; in assay [4] it was 81%; with Euplotes aediculatus it was 86%.
Consider `Nc1ccc2cc3ccc(N)cc3nc2c1`, for which the inhibition in assay [1] was determined as 90%; in the assay with Tetrahymena thermophila [2], 90%; in the assay on Tetrahymena thermophila [3] it was 90%; in assay [4] it was 95%; with Euplotes aediculatus, 52%.
With `NCC[C@H](O)C(=O)N[C@@H]1C[C@H](N)[C@@H](O[C@H]2O[C@H](CN)[C@@H](O)[C@H](O)[C@H]2O)[C@H](O)[C@H]1O[C@H]1O[C@H](CO)[C@@H](O)[C@H](N)[C@H]1O`, the inhibition came to 0% in the assay on Tetrahymena thermophila [2], 0% in the assay with Tetrahymena thermophila [3], 25% in assay [4] and 0% in the assay on Euplotes aediculatus.
Regarding `CN[C@@H]1C[C@H](N)[C@@H](O)[C@H](O[C@H]2O[C@H](CO)[C@H](O)[C@@H]3O[C@@]4(O[C@@H]23)O[C@H]([C@H](N)CO)[C@H](O)[C@H](O)[C@H]4O)[C@H]1O`, the inhibition (in the assay with Tetrahymena thermophila [2]; with Tetrahymena thermophila [3]; in assay [4]; in the assay on Euplotes aediculatus) was 0% each time.
